Experimental data taken from ChEMBL document CHEMBL1131291, “Rational design, synthesis, and X-ray structure of selective noncovalent thrombin inhibitors” (J Med Chem, 1998).
pKi: −log10 of the molar value.

Experiments:
Prothrombin = Prothrombin (Homo sapiens, UniProt P00734); assay: In vitro inhibition was measured against Human Thrombin.
Serine protease 1 [1] = biological target: T1, Serine protease 1 (Bos taurus, UniProt P00760); assay: In vitro inhibition was measured against […] bovine pancreatic trypsin.
T1 sequence (P00760 whole entry): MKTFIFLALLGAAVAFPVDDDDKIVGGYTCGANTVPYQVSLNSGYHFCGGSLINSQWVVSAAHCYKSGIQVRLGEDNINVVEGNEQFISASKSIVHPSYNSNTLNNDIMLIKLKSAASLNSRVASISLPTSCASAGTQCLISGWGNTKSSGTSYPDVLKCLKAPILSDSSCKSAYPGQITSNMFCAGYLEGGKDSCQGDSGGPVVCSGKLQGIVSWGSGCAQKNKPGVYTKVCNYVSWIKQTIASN
Method in brief: (§1)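 Trypsin at 260 pM final was run with Pefachrome TRY substrate in 100 mM sodium phosphate pH 7.4, 100 mM NaCl and 0.1% BSA, at 25 °C. Inhibitor was pre-mixed with substrate and the reaction started with enzyme. Absorbance at 405 nm (p-nitroaniline) was read over 30 min. Ki was fitted to the Dixon equation by weighted linear regression; triplicate, mean ± SD.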

Coagulation factor X [2] = biological target: T2, Coagulation factor X (Homo sapiens, UniProt P00742); assay: In vitro inhibition was measured against Human Coagulation factor X; […]
T2 sequence (P00742 41-179 limits assumed): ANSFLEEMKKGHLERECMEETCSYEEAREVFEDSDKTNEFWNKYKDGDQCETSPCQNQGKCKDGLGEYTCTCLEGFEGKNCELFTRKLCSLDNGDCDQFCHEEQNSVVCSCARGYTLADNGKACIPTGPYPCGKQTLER
T2 sequence (P00742 235-488 limits assumed): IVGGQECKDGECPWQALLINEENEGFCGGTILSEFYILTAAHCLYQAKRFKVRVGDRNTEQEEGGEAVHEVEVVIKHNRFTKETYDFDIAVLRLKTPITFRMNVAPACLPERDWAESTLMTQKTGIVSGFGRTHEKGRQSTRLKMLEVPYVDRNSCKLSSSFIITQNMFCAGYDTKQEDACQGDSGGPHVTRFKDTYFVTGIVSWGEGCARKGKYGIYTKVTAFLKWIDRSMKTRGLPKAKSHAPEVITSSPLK
Method in brief: (§2)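 Factor Xa was used at 30 pM final, with Pefachrome Xa substrate, in phosphate buffer pH 7.4 with 100 mM NaCl and 0.1% BSA, at 25 °C. The enzyme-initiated reaction was followed as the 405 nm increase for 30 min. Inhibitor was diluted from a cremophor/ethanol solution. Ki came from weighted Dixon-plot regression; triplicate determinations.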

Coagulation factor X [3] = biological target: T2, Coagulation factor X; assay: In vitro inhibition was measured against Human Coagulation factor X; method in brief: as §2
Serine protease 1 [4] = biological target: T1, Serine protease 1; assay: In vitro inhibition was measured against Bovine pancreatic trypsin.; method in brief: as §1

Row | SMILES | pKi (Prothrombin) | pKi (Serine protease 1 [1]) | Ki (Coagulation factor X [2]) | pKi (Coagulation factor X [3]) | pKi (Serine protease 1 [4])
1 | NC(N)=NCCCCNC(=O)[C@@H]1CS[C@H]2CC[C@H](N)C(=O)N21.O=C(O)C(F)(F)F | 4.71 | 5.45 | Not Active |  | 
2 | N=C(N)NCCCNC(=O)[C@@H]1CS[C@H]2CC[C@@H](NS(=O)(=O)Cc3ccccc3)C(=O)N21 |  | 5.29 |  | 4.59 | 
3 | N=C(N)NCCCNC(=O)[C@@H]1CS[C@H]2CC[C@H](NS(=O)(=O)c3cccc4ccccc34)C(=O)N21 |  |  |  | 4.75 | 4.71
4 | N=C(N)NCCCNC(=O)[C@@H]1CS[C@H]2CC[C@@H](NS(=O)(=O)c3cccc4ccccc34)C(=O)N21 | 6.12 | 5.47 |  | 5.17 | 
5 | NC(N)=NCCCCNC(=O)[C@@H]1CS[C@H]2CC[C@@H](N)C(=O)N21.O=C(O)C(F)(F)F | 4.20 | 5.27 | Not Active |  | 
6 | NC(N)=NCCCNC(=O)[C@@H]1CS[C@H]2CC[C@H](N)C(=O)N21 | 5.29 | 4.88 |  | < 4.47 | 
7 | NC(N)=NCCCNC(=O)[C@@H]1CS[C@H]2CC[C@@H](N)C(=O)N21.O=C(O)C(F)(F)F | 4.99 | 4.60 | Not Active |  | 
8 | N=C(N)NCCCNC(=O)[C@@H]1CS[C@H]2CC[C@H](NS(=O)(=O)Cc3ccccc3)C(=O)N21 | 6.95 | 5.10 |  | < 4.47 | 
